# STAT3 act: increases IL-6 driven STAT3 reporter signal; U3A cells, IL-6 STAT3-luciferase reporter, luminescence; 100% = signal with IL-6 EC80 alone; activation (% of control), % at 5.6 µM; 0.91% of 190,000 active;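 active means activation above the screen-wide mean of compound activation plus 3 SD, cut at about 130% in these data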;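 further: 0% = background luminescence of wells with medium and substrate only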
#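 Detection: reporter luminescence signal / Assay system: STAT1-lacking human U3A cells, STAT3 luciferase reporter / Incubation: compound pre-incubation 1 h before IL-6, then 6 h stimulation at 37 °C / Control set: IL-6-only high control / Read-out: % activation relative to IL-6 control / Probe or stimulus: Interleukin-6, 33 ng/mL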
# STAT1 blocker: reduces IFN-gamma driven STAT1 reporter signal | NIH 3T3 STAT1-luciferase reporter, luminescence | inhibition, % at 5.5 µM | 0.35% of 200,000 active;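 active means inhibition above a set limit, the mean inhibition across all tested compounds plus 3 SD, cut at about 34% in these data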;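 further: 0% = IFN-gamma with DMSO and 100% = IFN-gamma with 300 µM nifuroxazide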
# Platelet DG rel: platelet dense granule release activity; inhibition, %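 (compounds screened at 7.5 µM in platelet-rich plasma)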; AID 1663; 0.22% of 300,000 active; human platelet-rich plasma, SFLLRN dense granule ATP release, luminescence;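 active means mean replicate score, as percent of positive control, at or above 50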
# PERK inhibitor: inhibitors of human PERK kinase | CHO PERK-DD fusion, SEAP luminescence translation reporter | inhibition, % at 5.6 µM | 0.17% of 220,000 active;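 active means inhibition above the mean inhibition of all tested compounds plus 3 SD, set separately per screening campaign, cut at about 2.9% in these data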;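 further: PERK kinase domain activated by AP20187 dimerizer at 100 nM; 0% = DMSO with dimerizer and 100% = rapamycin at 8.4 µM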
# Target sequence (Q9NZJ5 whole entry, looked up, the tested form may be a part): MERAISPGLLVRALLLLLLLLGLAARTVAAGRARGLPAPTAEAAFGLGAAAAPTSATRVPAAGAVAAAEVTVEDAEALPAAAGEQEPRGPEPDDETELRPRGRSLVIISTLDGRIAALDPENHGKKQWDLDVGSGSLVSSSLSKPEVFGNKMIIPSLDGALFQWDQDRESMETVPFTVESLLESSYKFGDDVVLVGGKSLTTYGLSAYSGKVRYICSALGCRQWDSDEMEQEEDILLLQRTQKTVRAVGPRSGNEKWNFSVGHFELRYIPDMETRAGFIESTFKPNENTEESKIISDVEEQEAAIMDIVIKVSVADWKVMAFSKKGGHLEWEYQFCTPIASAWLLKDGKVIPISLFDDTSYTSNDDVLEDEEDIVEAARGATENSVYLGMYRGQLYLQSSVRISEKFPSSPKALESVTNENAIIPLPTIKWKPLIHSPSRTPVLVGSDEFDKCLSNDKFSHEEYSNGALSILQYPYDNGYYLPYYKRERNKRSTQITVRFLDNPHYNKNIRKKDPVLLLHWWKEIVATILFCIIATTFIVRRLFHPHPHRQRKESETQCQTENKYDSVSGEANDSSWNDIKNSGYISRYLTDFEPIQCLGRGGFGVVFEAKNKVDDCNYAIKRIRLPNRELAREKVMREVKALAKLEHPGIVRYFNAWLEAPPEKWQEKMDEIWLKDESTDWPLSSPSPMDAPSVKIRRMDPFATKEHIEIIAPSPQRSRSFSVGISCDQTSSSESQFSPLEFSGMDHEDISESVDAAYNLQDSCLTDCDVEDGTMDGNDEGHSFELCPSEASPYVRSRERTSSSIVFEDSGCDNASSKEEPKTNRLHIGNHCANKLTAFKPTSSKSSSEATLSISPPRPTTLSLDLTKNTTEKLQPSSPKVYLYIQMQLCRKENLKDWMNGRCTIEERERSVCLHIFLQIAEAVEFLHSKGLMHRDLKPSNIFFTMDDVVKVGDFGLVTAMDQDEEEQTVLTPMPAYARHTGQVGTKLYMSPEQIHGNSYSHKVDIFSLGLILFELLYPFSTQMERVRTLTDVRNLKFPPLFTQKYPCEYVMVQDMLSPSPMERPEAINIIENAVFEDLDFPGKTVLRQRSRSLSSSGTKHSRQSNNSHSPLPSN
# STAT3 inh: STAT3 signaling inhibition | U3A cells, IL-6 STAT3-luciferase reporter, luminescence; host cell line lacks STAT1 | inhibition, % at 5.5 µM | 0.89% of 190,000 active | AID 862;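 active means inhibition above the mean inhibition across all screened compounds plus 3 SD, cut at about 44% in these data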;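 further: 0% = DMSO only wells and 100% = 100 µM nifuroxazide control wells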
# Numbers without * were called inactive; · = not tested or not shown. A selection: hits, their analogues and other compounds. The true share with any hit is near 1.4%.
SMILES,STAT3 act,STAT1 blocker,Platelet DG rel,PERK inhibitor,STAT3 inh
Cc1cc(/C=C2/C(=N)N3C(=NC2=O)SN=C3S(C)(=O)=O)c(C)n1-c1ccccc1F,94,-15,-3,3.4*,9
Cc1c(C(=O)Nc2nc3ccccc3[nH]2)oc2ccc(Br)cc12,86,-15,-11,0,12
COC(=O)c1ccc(/C=C/c2nc3ccccc3c(=O)[nH]2)cc1,·,·,63*,·,·
COc1ccccc1N/C=C/c1onc(C)c1[N+](=O)[O-],26,76*,64*,1,87*
Cn1c(SCc2cccnc2)nc2c(c1=O)SCC2,102,7,3,1,2
c1ccc(-c2csc(Nc3cccnc3)n2)cc1,149*,-41,2,0,-54
O=c1[nH]c(Cc2ccccc2)nc2c1oc1ccccc12,104,2,-8,0,-1
C/C(=N/N=C1\SCC(=O)N1c1ccccc1)c1ccc(C)cc1,·,·,26,3.7*,·
Cn1c(/C=C/c2ccccc2)nc2ccccc21,26,75*,81*,0,89*
CCOC(=O)c1cc2cc(OC)ccc2nc1C,86,-4,66*,0,20
Oc1ccc(-c2nccc(-c3cccs3)n2)cc1,140*,-46,2,1,-47
CC(=O)c1ccc(N2CCN(C(=O)[C@H](C)NC(=O)c3ccccc3Cl)CC2)cc1,·,·,-14,·,·
CC(=O)Nc1ccc(S(=O)(=O)N2CCN(C)CC2)cc1,100,-7,7,3.1*,1
O=C1C(=Cc2cccs2)C(=O)c2ccccc21,102,-5,-5,1,-3
O=C1CN(C(=O)c2ccc(Br)o2)C(c2ccccc2)c2cc(Cl)ccc2N1 (stereo not drawn),124,8,-10,-1,-20
COc1ccccc1-n1cc(-c2ccc(Cl)cc2)[nH]c1=O,95,6,105*,0,7
CCOc1ccc2nc(NC(=O)c3ccc(C)o3)sc2c1,·,·,61*,·,·
COc1ccc(C(=O)/C(C#N)=N/Nc2ccc([N+](=O)[O-])cc2)cc1,54,37*,8,0,59*
Cn1cnnc1SC/C(O)=C(\C#N)c1nc2ccccc2[nH]1,103,7,16,1,-4
Cc1cc(-c2nnc(CCC(=O)NC(C)c3cccc4ccccc34)o2)no1 (stereo not drawn),108,-10,50*,0,-6
CC1=NC(C(F)(F)F)(C(F)(F)F)C(C#N)=C(C)N1,99,-2,6,1,5
N#CCc1ccc(NC(=O)c2cc(S(=O)(=O)N3CCOCC3)ccc2Cl)cc1,·,·,-6,·,·
COc1ccc(Cn2cnc([N+](=O)[O-])c2)cc1[N+](=O)[O-],·,·,-2,3.1*,·
O=C(c1cc2ccccc2[nH]1)N1CCOCC1,135*,2,2,0,-39
CN(C)/C=C1\C(=O)Nc2ccccc21,135*,6,6,0,-32
SMILES,STAT3 act,STAT1 blocker,Platelet DG rel,PERK inhibitor,STAT3 inh
COC(=O)c1sccc1NC(=O)c1csc(C)c1,136*,-1,-3,1,-38
O=C(Cn1cnc2c(cnn2-c2ccc(F)cc2)c1=O)OCc1ccccc1,99,-8,53*,1,7
C/C(=C\C(=S)Nc1ccccc1)Nc1ccc2ccccc2c1,122,-6,-1,0,-21
Cc1cc(C)c(NC(=O)NC(=O)C(Cl)(Cl)Cl)c(C)c1,105,-4,21,3.5*,-1
O=C(OCc1nc2ccccc2s1)c1cccs1,151*,-40,-7,0,-57
COCCn1c(C)cc(C2=NNC(=NC3CC3)SC2)c1C,10,97*,82*,0,103*
CCCCNC(=O)C1CC(c2c(Cl)cccc2Cl)=NO1 (stereo not drawn),92,7,0,1,14
COc1ccc(-c2cn3cc(C(=O)NN)ccc3n2)cc1,66,-22,-17,0,42
CC(=O)n1c2c(c3ccccc31)OC(N)=C(C#N)C2c1ccc(C(C)C)cc1 (stereo not drawn),165*,-32,-2,1,-73
CCOC(=O)c1c(C)[nH]c(C2=NNC(=Nc3ccccc3)SC2)c1C,104,-3,0,0,0
O=C(CCl)Nc1ccc(N2CCCCCC2)cc1,96,-11,1,0,10
CC(=O)Nc1cccc(N2C(=O)CC(Cc3ccccc3)C2=O)c1 (stereo not drawn),100,-4,57*,1,7
O=c1oc2ccccc2cc1-c1nc2c(s1)CCc1ccccc1-2,134*,-4,-4,1,-39
O=C1C2C3C=CC(C3)C2C(=O)N1c1ccc(Cc2ccncc2)cc1 (stereo not drawn),83,12,-10,0,23
Cc1ccc(NC2=C(N3CCOCC3)C(=O)c3ccccc3C2=O)cc1,101,-31,-5,3.2*,9
CC(C)N(CCO)Cc1nc(C(c2ccccc2)c2ccccc2)no1,·,·,22,·,·
CC(=O)N/C(=C\c1ccccc1)C(=O)OCc1cc(C)ccc1C,·,·,-29,·,·
CCOC(=O)c1c(NC(=O)/C=C/c2ccc3c(c2)OCO3)sc(C)c1C,98,8,·,1,14
COC(=O)c1cn(CC(=O)N2C(C)CCCC2C)c2ccccc12 (stereo not drawn),104,-8,-10,0,-1
Nc1ccc(C(=O)OCc2nc3cc4ccccc4cc3[nH]2)cc1,100,-17,-1,0,4
O=C(Nc1nc2ccccc2n1CCN1CCCCC1)c1ccc(Cl)cc1,122,0,7,0,-18
CC1CCN(c2nc3ccc(C(=O)O)cc3s2)CC1,13,80*,-2,0,109*
COc1ccccc1NC(=O)Cn1cnc2c(nc3n2CCCCC3)c1=O,·,·,-4,·,·
COCCNC(=O)CCSc1nc(-c2ccc(OC)cc2)cc(C(F)(F)F)n1,96,1,-2,-1,8
Cc1nc([N+](=O)[O-])cn1CCC#N,·,·,0,3.6*,·
SMILES,STAT3 act,STAT1 blocker,Platelet DG rel,PERK inhibitor,STAT3 inh
O=C1CSC(=Nc2cccc([N+](=O)[O-])c2)N1,·,·,0,·,·
Nc1nnc(SCC(=O)N2CCc3ccccc3C2)s1,98,4,6,0,8
CCOC(=O)c1cc(C#N)c(SCc2ccc(C#N)cc2)nc1C,136*,-4,-2,-1,-36
Cc1ccc(C(=O)Nc2nc3ccccc3n2CCN2CCCC2)cc1,157*,-45,6,-1,-61
CCOc1ccc(NC(=O)c2ccccc2OC)cc1,133*,-23,13,0,-34
COc1cc2c(cc1OC)-c1cc(Nc3cccc(F)c3)nc(=O)n1CC2,·,·,71*,·,·
O=C1/C(=C\c2cccs2)Sc2ccc3ccccc3c21,180*,-6,14,0,-94
O=C(O)Cn1nc(-c2ccccc2)oc1=O,97,1,-6,3.0*,3
COc1ccc(S(=O)(=O)Nc2c(C(=O)O)[nH]c3ccccc23)cc1,·,·,2,·,·
CC(C)n1c(=N)c(C(=O)NCCc2ccccc2)cc2c(=O)n3ccccc3nc21,101,0,-3,-2,3
Cc1ccc(-n2c(N)c(C#N)c(-c3ccc(Cl)cc3)c(C#N)c2=O)cc1,99,3,75*,-1,10
Nc1ccc(-c2nc3ccc(C(=O)O)cc3s2)cc1,10,89*,14,1,104*
Cc1ccc(NC(=O)Cn2cccc2)cc1Cl,76,0,-6,2.9*,32

# Screening data deposited in PubChem by several laboratories.
